# High-throughput results as filed in PubChem BioAssay.
# M1 agonist – M1 muscarinic receptor agonism; CHO-M1 cells, Fluo-4 calcium fluorescence, agonist mode; active compounds read high; B-score at 10 µM; 64,000 compounds, 3% hits; AID 626;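 active = fluorescence rise, raw or as B-score row- and column-corrected plate score, outside the 99.7% band of its plate's samples, either direction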
# M1 antagonist – M1 muscarinic receptor (rat) antagonism; B-score at 10 µM; P08482; CHO-M1 cells, Fluo-4 calcium, ACh EC80 antagonist mode; active compounds read low; 64,000 compounds, 3.4% hits;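 active = calcium fluorescence response, raw or row-and-column corrected B-score, differing from the plate sample mean either way at a set confidence level, mostly lower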
# HePTP inh – human HePTP phosphatase inhibition | P35236 | recombinant HePTP phosphatase activity, OD absorbance | inhibition, % at 20 µM | 110,000 compounds, 0.64% hits | AID 521; in the data active = inhibition above about 50%;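 note: plate controls were vehicle for no effect and reference inhibitor for full effect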
# SF1 activator – SF-1 (human) activation. CHO-K1 Gal4-SF-1 LBD luciferase reporter; % increase over DMSO SF-1-specific signal. activation, % at 10 µM. 65,000 compounds, 1.9% hits;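 active = activation above the mean activation of all tested compounds plus 3 SD, cut at about 50% in these data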
#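 Test system: transient Gal4-SF-1 LBD reporter, CHO-K1; Amount: 4,000 CHO-K1 cells per well; Doses: 10 µM only; Timing: compound exposure 20 h at 37 °C; Signal: luciferase light emission; Read-out basis: percent activation relative to DMSO median and mock-transfected background; Control set: DMSO negative control and −SF1 background wells; Replicates: one test per compound.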
# RORA act – activates the human nuclear receptor RORA; P35398; CHO-K1 Gal4-RORA LBD luciferase reporter, luminescence; percent increase over mock-subtracted basal signal; activation, % at 10 µM; 65,000 compounds, 1.5% hits; AID 560;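 active = activation above the mean of all tested compounds plus 3 SD, cut at about 49% in these data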;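 note: 0% = DMSO-treated RORA cells and 100% = added signal equal to DMSO minus mock-transfected cells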
# D1 mod – allosteric modulators of human D1 dopamine receptor. P21728. HEK293 D1, CRE-luciferase, dopamine EC30 potentiation; actives deviate in either direction. B-score at 10 µM. 58,000 compounds, 5.9% hits. AID 641;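 active = luminescence count or its row- and column-corrected plate score outside the 99.7% band of the plate's sample wells, on either side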
# Target sequence (P21728 whole entry, looked up): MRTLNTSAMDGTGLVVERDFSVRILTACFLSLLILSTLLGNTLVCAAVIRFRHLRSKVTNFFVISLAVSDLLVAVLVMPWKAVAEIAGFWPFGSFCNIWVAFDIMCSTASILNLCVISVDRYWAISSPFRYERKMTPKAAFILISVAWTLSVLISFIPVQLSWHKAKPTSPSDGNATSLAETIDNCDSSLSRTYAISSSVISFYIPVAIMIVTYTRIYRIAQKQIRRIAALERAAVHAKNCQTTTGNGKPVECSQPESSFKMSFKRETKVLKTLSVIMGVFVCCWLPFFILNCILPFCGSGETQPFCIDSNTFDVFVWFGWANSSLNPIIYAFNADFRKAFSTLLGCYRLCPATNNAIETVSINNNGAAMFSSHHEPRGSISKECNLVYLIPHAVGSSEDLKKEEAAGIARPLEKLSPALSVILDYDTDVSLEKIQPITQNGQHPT
# M1 antag confirm – M1 muscarinic receptor (rat) antagonism, confirmed | shares compounds with M1 antagonist | CHO-M1 cells, Fluo-4 calcium, ACh EC80 antagonism; active compounds read low | calcium response (max-min fluorescence) at 10 µM | 1,700 compounds, 43% hits | AID 677;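 active = calcium response below the same-plate mean of wells given acetylcholine alone at its 80%-effect dose, minus 3 SD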;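 note: raw fluorescence intensity difference in arbitrary instrument units and not normalized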
# mGluR4 antag – acts on human mGluR4 in M1 antagonist selectivity test | shares compounds with M1 antagonist | CHO-mGluR4 calcium flux, Fluo-4 fluorescence, glutamate EC80; active compounds read low | fluorescence response (max-min) at 10 µM | 1,700 compounds, 0.9% hits | AID 678;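 active = fluorescence response below the plate's average for near-maximal glutamate wells, less 3 SD of those wells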;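 note: raw unnormalized fluorescence span taken in the window right after glutamate addition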
# Active calls of the source: *; / = not tested or not shown. Sampled rows, rich in hits. Any-hit rate of the full collection: about 8.2%.
SMILES,M1 agonist,M1 antagonist,HePTP inh,SF1 activator,RORA act,D1 mod,M1 antag confirm,mGluR4 antag
Clc1ccc(-n2cnnn2)cc1,-0.111,0.168,4.3,1.6,-8.8,0.0144,/,/
O=C(O)c1ccc(SC(C(=O)O)c2ccccc2)cc1 (stereo not drawn),/,/,0.4,/,/,/,/,/
O=C(Nc1ccc2c(c1)OCO2)C1CCN(C(=O)c2cccs2)CC1,-1.17,1.76,5.2,-8.1,-12.7,-0.00137,/,/
Clc1ccc(CN2C3=NCCN3c3ccccc32)cc1Cl,-1.47,-3.22*,8.6,-4.9,-1.1,-1.46,399*,247
Cc1cc(/C=N/n2cnnc2)c(C)n1-c1ccc(OCc2ccc(F)cc2)cc1,0.405,-2.35*,-0.8,-85.7,-70.3,-2.58,503*,247
CC1Cc2ccccc2N1CC(=O)NC(=O)NCc1ccco1 (stereo not drawn),0.00815,-4.13*,9.9,11.5,2.0,/,670,244
O=C(c1ccc(CSCc2ccccc2F)o1)N1CCN(c2ccc(N3CCOCC3)nn2)CC1,-0.875,-1.72*,11.5,30.8,3.2,0.317,498*,172
Cc1oc(-c2ccc(Cl)cc2)nc1CN1CCCC(C(=O)NCCCN2CCCC2=O)C1 (stereo not drawn),-0.828,-3.97*,3.0,-15.5,14.2,0.558,510,247
Cc1ccc(N2C(=O)C(Cl)=C(Nc3c(C)n(C)n(-c4ccccc4)c3=O)C2=O)cc1,0.0978,-5.71*,7.2,-5.3,6.5,-0.854,133*,265
CC1(C)N(O)C(c2ccc[nH]2)N(O)C1(C)C,/,/,-19.5,/,/,/,/,/
COc1cc(SC)ccc1C(=O)Nc1ccc(S(=O)(=O)N2CCCC2)cc1,0.0568,0.719,5.9,8.5,-5.5,0.907,/,/
CCNc1cc2n(c(=O)n1)CCc1cc(OC)c(OC)cc1-2,0.857,0.824,0.7,-6.8,-18.0,1.78,/,/
O=C(COc1ccc2ccccc2c1)Nc1ccc(Cl)cc1,/,/,4.8,/,/,/,/,/
Cc1nc2sc3c(c2c2nnc(SCC(=O)NCc4ccco4)n12)CCCC3,-1.04,-2.74*,9.6,4.1,-10.2,1.55,618,215
COc1ccc(-c2csc(N(CC3CCCO3)C(=O)c3cccs3)n2)cc1 (stereo not drawn),-0.362,0.288,5.4,40.7,39.2,-0.0417,/,/
CCNC(=O)CCCOc1ccc(Cl)cc1Cl,0.513,-0.868,-0.3,-9.6,-4.8,-1.69,/,/
Cc1cc(C)nc(SCC(=O)Oc2ccc3oc(=O)cc(C)c3c2)n1,-0.309,-2.57*,-15.8,4.1,-8.8,-0.0301,685,163
O=c1[nH]c(NCc2ccco2)nnc1Cc1ccccc1Cl,-1.12,0.752,-3.3,15.7,9.1,-0.126,/,/
c1ccc2c(N3CCCCC3)nc(N3CCCC3)nc2c1,0.0045,-2.63*,/,4.5,14.6,-1.27,493*,167
Cc1ccc(Cl)cc1N(CC(=O)N1CCCCCC1)S(C)(=O)=O,0.136,-2.87*,-6.7,-24.7,2.8,0.523,616,241
Cc1cc(N2CCC(C)CC2)n2c(nc3ccccc32)c1C#N,/,/,2.2,/,/,/,/,/
Cn1c(CCN2CCCCC2)nc2cc(NS(=O)(=O)c3ccc(F)cc3)ccc21,-0.522,-1.82*,11.1,-17.5,26.9,-0.593,474*,207
N#Cc1nc(-c2cccs2)oc1NCCN1CCOCC1,0.0855,1.07,8.0,-1.1,-10.7,/,/,/
O=C(CSCC(=O)NCc1ccco1)NCc1ccco1,0.59,0.0526,4.1,-11.6,-8.6,-0.243,/,/
O=C(CSc1nnc(-c2ccco2)n1Cc1ccccc1)c1ccccc1,0.0493,-2.05*,3.0,50.9*,49.0*,0.757,515,226
SMILES,M1 agonist,M1 antagonist,HePTP inh,SF1 activator,RORA act,D1 mod,M1 antag confirm,mGluR4 antag
Cc1ccc(C(=O)NCc2occc2C(=O)O)o1,-0.514,0.416,19.1,-12.7,-3.3,-0.0542,/,/
O=C(NC(C(=O)c1ccccc1)N1CCOCC1)c1ccco1 (stereo not drawn),/,/,10.7,/,/,/,/,/
Cc1cccc(CSC2=NCCN2C(=O)C2CC2)c1,-0.351,-0.182,-1.0,-14.0,-19.7,0.771,/,/
CCCCn1c(=O)n(Cc2cccc(F)c2)c(=O)c2c1ncn2Cc1ccco1,0.326,-1.49*,0.7,2.0,-4.4,2.94,515,213
Cc1ccc(Cn2nnc3c(=O)n(CC(=O)N4CCN(c5ccccc5)CC4)cnc32)cc1,-2.49,-4.74*,/,12.3,-17.4,-0.42,656,205
Cc1cc(N2CCOCC2)n2nc(C)c(-c3ccccc3)c2n1,-0.299,-0.423,3.7,15.6,9.7,1.26,/,/
O=C1CC(N2CCC(c3nc4ccccc4s3)CC2)C(=O)N1 (stereo not drawn),0.0484,-1.71*,0.7,2.9,-4.2,-0.294,664,183
Cc1cc(C(=O)NCc2cccs2)c(C)o1,-7.38e-05,0.0298,4.4,0.6,-23.0,-0.254,/,/
C=C(C)CNC(=S)Nc1sc(CC)cc1C(=O)OCC,/,/,1.2,/,/,/,/,/
Cc1cc(N2CCCCCC2)nc(-c2ccccc2O)n1,0.208,0.187,0.9,6.5,5.7,1.98,/,/
CCCOc1ccc2oc(=O)c3c(c2c1)CCCN3C(=O)CN(C)Cc1ccccc1,-0.224,-6.53*,6.8,-13.2,-1.2,-0.00708,386*,265
COc1cc(C(=O)N2CCCCCC2)cc(OC)c1OC,/,/,3.4,/,/,/,/,/
O=C(CN1CCN(c2ccccn2)CC1)N1c2ccccc2Sc2ccc(C(F)(F)F)cc21,-0.304,-4*,11.3,-4.3,-21.8,0.124,450*,171
CCn1c(SCC(N)=O)nnc1-c1cc2c(C)nn(-c3ccccc3)c2s1,0.745,-2.74*,-1.7,-2.7,-15.3,1.67,489,160*
CC1(C(=O)NCc2cccnc2)CCC(=O)N1CCc1ccccc1 (stereo not drawn),0.506,1.03,6.5,-3.8,29.1,0.0728,/,/
CC(=O)CC1OC(=O)C(Br)=C1NCc1ccccc1 (stereo not drawn),-0.778,-2.33*,4.9,-78.7,-62.8,-0.135,669,225
O=C1OC(c2ccc(Cl)cc2)=C/C1=C\c1cccs1,/,/,39.1,/,/,/,/,/
CCOC(=O)c1sc2nc(N3CCOCC3)c3c(c2c1N)CCCC3,-0.0574,0.758,4.8,-6.8,-5.2,1.18,/,/
c1cc2cn[nH]c2cc1NC1CCCCCC1,0.0764,0.843,3.6,-5.9,-2.5,0.354,/,/
CCOc1ccc(-c2cc(C)n3nc(C(N)=O)cc3n2)cc1,/,/,18.1,/,/,/,/,/
Cc1ccc(Nc2nc(N)nc(CN3CCN(Cc4ccc5c(c4)OCO5)CC3)n2)cc1,0.85,-3.53*,3.5,-6.8,10.3,-1.72,524,211
CCn1c(N)nc2ccccc21,-1.09,-2.53*,1.4,19.3,9.7,-0.327,706,160
CCn1c(SCc2ccccc2)nnc1-c1ccc(S(=O)(=O)N2CCCCC2)cc1,0.305,-2*,6.6,-7.1,-20.8,/,504,225
CCOC(=O)CN(C(=O)CSc1nnc(-c2ccncc2)n1CCCN(C)C)c1ccccc1,0.282,-1.38*,15.6,6.5,5.3,-1.5,611,249
